Source: ChEMBL document CHEMBL4513216, “Probing the Open Global Health Chemical Diversity Library for Multistage-Active Starting Points for Next-Generation Antimalarials” (ACS Infect Dis, 2020)

Assay: Toxicity liver stage against HepG2, at 10uM
Format: cell-based
Design: test concentration 10 uM, cell line HepG2-A16-CD81EGFP
Details: human, HepG2-A16-CD81EGFP cells; read-out: INHIBITION
Summary of the method: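 Uninfected HepG2-A16-CD81EGFP cells, 3 × 10^3 per well, 1536-well, plated on prespotted compound at 10 μM final, parasite-free screening media added to match infected plates; puromycin 10 μM positive, DMSO 0.5% negative; run in parallel with 48 h PbLuc assay at 37 °C, 5% CO2; viability by CellTiter-Glo luminescence, normalized to controls.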
COc1cccc(CN2CC[C@H](c3nnc(-c4ccco4)o3)C2)c1 showed a cytotoxicity at 10 µM of -1.34%.
In the case of CC(=O)N1CCC(NC2(Cc3cc(CC(C)C)on3)COC2)CC1, the cytotoxicity at 10 µM is reported as 2.8%.
With COC(=O)N1CCc2ccccc2C1C(=O)NCc1cccs1 (stereo not given) the cytotoxicity at 10 µM was -0.634%.
COc1cccc2c1ccn2CC(=O)N[C@@H](CCSC)C(=O)O gave a cytotoxicity at 10 µM of 3.2%.
With CCOc1ccc2nc(NC(=O)c3c(C(=O)O)cnn3C)sc2c1 the cytotoxicity at 10 µM was 6.47%.
COCCNc1ccc(CC2CCNC2)cn1 (stereo not given) gave a cytotoxicity at 10 µM of 9.33%.
CC(=O)N1CCC(Cc2cnc(-c3c(C)nn(C)c3C)cn2)CC1 gave a cytotoxicity at 10 µM of -11.8%.
With CNC(=O)C1(C)CCCN(c2cnccn2)C1 (stereo not given) the cytotoxicity at 10 µM was -25.3%.
Work on CNc1cc(C2CN(Cc3scnc3C)CCO2)nc(C)n1 (stereo not given) yielded a cytotoxicity at 10 µM of -24.7%.
COCCC(=O)N1CCC(C(=O)c2cc(C)cnc2N)CC1 gave a cytotoxicity at 10 µM of -27.7%.
COCC(=O)N1CCCCC1c1ccnc(Nc2cnccn2)n1 (stereo not given) gave a cytotoxicity at 10 µM of -24.1%.
For Cc1nncn1CCNC(=O)C1SCCc2sccc21 (stereo not given), the cytotoxicity at 10 µM was 2.96%.
With Cc1noc(OCC(=O)N2CCCCC2C)n1 (stereo not given) the cytotoxicity at 10 µM was 0.714%.
Compound Cc1ccc(S(=O)(=O)N2CCOCC2C#N)c(F)c1 (stereo not given) has a cytotoxicity at 10 µM of 9.78%.
For O=C(NCc1cc(F)cc(Br)c1)C1(O)CCSCC1, the cytotoxicity at 10 µM was 3.6%.
Cc1ccc(NCc2ncc(C(C)(C)C)o2)c(Cl)c1 showed a cytotoxicity at 10 µM of -15.4%.
Work on CCC1CN(C(=O)COc2ccc(C(=O)NC3CC3)cc2)CCO1 (stereo not given) yielded a cytotoxicity at 10 µM of -4.39%.
For O=S(=O)(Nc1ncccc1F)c1cc(Cl)cc2c1OCC2, the cytotoxicity at 10 µM was 1.6%.
Compound O=C(c1c[nH]c2ccccc2c1=O)N1CCSCC1 has a cytotoxicity at 10 µM of -5.63%.
Work on CCSc1cncc(N2CCC(C(=O)NC(C)C(C)C)CC2)n1 (stereo not given) yielded a cytotoxicity at 10 µM of -1.81%.
For Cc1cnn(CC2CN(CCS(=O)(=O)c3ccccc3)CCO2)c1 (stereo not given), the cytotoxicity at 10 µM was -3.08%.
With COCC1CN(C(=O)Cc2ccccn2)Cc2cn(CC3CC3)nc21 (stereo not given) the cytotoxicity at 10 µM was -1.32%.
Work on CC(C)c1nc(N2CCC(N3CCCC(O)C3)CC2)c2cnn(C)c2n1 (stereo not given) yielded a cytotoxicity at 10 µM of -127%.
With Nc1cnc(-c2cccc3ccnn23)cn1 the cytotoxicity at 10 µM was -1.7%.
COCCn1ccnc1C1CCCN(C(=O)c2ccccc2C#N)C1 (stereo not given) gave a cytotoxicity at 10 µM of -0.675%.
With COC(=O)[C@@H]1C[C@@H](NC(=O)CN2C(=O)N(C)Cc3ccccc32)CN1C the cytotoxicity at 10 µM was -2.62%.
In the case of Cc1ccc(C#N)c(N2CCC3(CCC(=O)N(CC(N)=O)C3)CC2)n1, the cytotoxicity at 10 µM is reported as 0.845%.
Compound O=C(c1ccsc1)N1CCc2c(nc(-c3ccncc3)[nH]c2=O)C1 has a cytotoxicity at 10 µM of -1.67%.
CC(NC(=O)c1coc(COc2cccc(F)c2)n1)c1nnc(N)s1 (stereo not given) gave a cytotoxicity at 10 µM of -144%.
Cn1c(CN2CCCCC2)nnc1C1CCCN(C(=O)CCC(N)=O)C1 (stereo not given) showed a cytotoxicity at 10 µM of 3.94%.
Compound CCN(CCc1nc2cc(C)ccc2[nH]1)C(=O)[C@@H](N)Cc1c[nH]cn1 has a cytotoxicity at 10 µM of -3.78%.
In the case of CSCc1noc(CNC(=O)C2CCN(C(=O)C3CCCC3)CC2)n1, the cytotoxicity at 10 µM is reported as 9.98%.
In the case of CN(C)[C@H]1CN(C(=O)c2ccc3sc4c(c3c2)CCNC4=O)C[C@@H]1O, the cytotoxicity at 10 µM is reported as -5.38%.
Work on Cc1nc(C2CCCN2C(=O)CCCn2cccn2)no1 (stereo not given) yielded a cytotoxicity at 10 µM of -4.77%.
Work on CC(C)c1nc(CN(C)C2CCN(Cc3nnc(C4CC4)o3)C2)no1 (stereo not given) yielded a cytotoxicity at 10 µM of 5.87%.
c1ccc(CCCN2CCCC2Cn2cncn2)cc1 (stereo not given) gave a cytotoxicity at 10 µM of -0.121%.
CC(C)CCOCCNC(=O)Nc1ccc(F)c(C(N)=O)c1 showed a cytotoxicity at 10 µM of -11.6%.
In the case of Cc1cc(C)n(C2CCCN(C(=O)CCOc3cccc(F)c3)C2)n1 (stereo not given), the cytotoxicity at 10 µM is reported as -5.56%.
Cc1ccc(-c2nc(CN3CCn4c(nnc4C4CC4)C3)co2)cc1 gave a cytotoxicity at 10 µM of 5.17%.
Work on CC(=O)N1CCC[C@@H](NCc2c[nH]c3ccccc23)[C@@H]1c1ccc(C)s1 yielded a cytotoxicity at 10 µM of -39%.
Work on O=S(=O)(C1CC1)N1CCOCC2(CCN(c3ccccn3)C2)C1 (stereo not given) yielded a cytotoxicity at 10 µM of 12.9%.
Compound COCCN1C[C@@H]2[C@@H](OC)CCN(C(=O)Cc3ccccc3)[C@@H]2C1 has a cytotoxicity at 10 µM of 3.5%.
Compound Cc1ccc(C(=O)N2C[C@H]3CC[C@@H](C2)N(CC2CCC2)C3)s1 has a cytotoxicity at 10 µM of -4.2%.
Compound CC(C)c1ccc(NS(=O)(=O)C=c2[nH]c(=O)n3cccc3c2=O)cc1 has a cytotoxicity at 10 µM of -4.55%.
Compound O[C@@H]1CC(CNCc2ccc(Cl)cc2)(COc2cccnc2)C[C@@H]1O (stereo not given in full) has a cytotoxicity at 10 µM of -2.23%.
